Results: ChEMBL document CHEMBL3351454, “Design, synthesis, antimicrobial evaluation and molecular docking studies of some new thiophene, pyrazole and pyridone derivatives bearing sulfisoxazole moiety” (2014)
Converted amounts (≈) assume the structure as drawn.

Tests used:
Assay type in all cases: functional
[1] = system: Staphylococcus epidermidis; assay: Antimicrobial activity against Staphylococcus epidermidis RCMB 010024 assessed as absence of turbidity after 24 hrs; settings: RCMB 010024, 24 h
Method in brief: (§1)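 Broth microdilution in Müller–Hinton broth. DMF stocks at 1000 µg/mL were diluted in broth to give twofold serial dilutions over 500–0.007 µg/mL. Bacterial inoculum was about 10^6 CFU/mL in 96-well plates, sealed and incubated at 37 °C for 24 h in a humid chamber. MIC was taken as the lowest concentration with no visible turbidity. DMF and uninoculated-medium controls were included. Only compounds giving zones >10 mm were tested.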

[2] = system: Geotrichum candidum; assay: Antifungal activity against Geotrichum candidum RCMB 05097 assessed as absence of turbidity after 48 hrs; settings: RCMB 05097, 48 h
Method in brief: (§2)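 Broth microdilution in Sabouraud liquid medium. DMF stocks at 1000 µg/mL were diluted in broth to give twofold serial dilutions over 500–0.007 µg/mL. Fungal inoculum was about 10^4 CFU/mL in 96-well plates, sealed and incubated at 25 °C for 48 h in a humid chamber. MIC was taken as the lowest concentration with no visible turbidity. DMF and uninoculated-medium controls were included.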

[3] = system: Aspergillus fumigatus; assay: Antifungal activity against Aspergillus fumigatus RCMB 02568 assessed as absence of turbidity after 48 hrs; settings: RCMB 02568, 48 h; method in brief: as §2
[4] = system: Syncephalastrum racemosum; assay: Antifungal activity against Syncephalastrum racemosum RCMB 05922 assessed as inhibition zone at 5 mg/ml after 48 hrs; settings: RCMB 05922, 48 h, read-out: IZ
[5] = system: Geotrichum candidum; assay: Antifungal activity against Geotrichum candidum RCMB 05097 assessed as inhibition zone at 5 mg/ml after 48 hrs; settings: RCMB 05097, 48 h, read-out: IZ
Method in brief: (§3)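 Disk diffusion on nutrient agar seeded with 10^4 CFU/mL fungus. Sterile filter-paper disks carried 100 µL of a 5 mg/mL DMF solution, and DMF alone served as control. Plates were incubated at 25 °C for 48 h. Mean inhibition zone in mm ± SD was read beyond the 6 mm diameter, in triplicate.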

[6] = system: Escherichia coli; assay: Antimicrobial activity against Escherichia coli RCMB 010052 assessed as absence of turbidity after 24 hrs; method in brief: as §1
[7] = system: Aspergillus fumigatus; assay: Antifungal activity against Aspergillus fumigatus RCMB 02568 assessed as inhibition zone at 5 mg/ml after 48 hrs; settings: RCMB 02568, 48 h, read-out: IZ; method in brief: as §3
[8] = system: Escherichia coli; assay: Antimicrobial activity against Escherichia coli RCMB 010052 assessed as inhibition zone at 5 mg/ml after 24 hrs; settings: RCMB 010052, 24 h, read-out: IZ
Method in brief: (§4)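 Agar diffusion on nutrient agar seeded with 10^6 CFU/mL bacteria. Filter-paper disks were loaded with 100 µL of a 5 mg/mL compound solution in DMF, with a DMF-only control. Incubation was 37 °C for 24 h. Inhibition zone in mm (mean ± SD, triplicate plates) was measured beyond the 6 mm diameter.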

[9] = system: Streptococcus pneumoniae; assay: Antimicrobial activity against Streptococcus pneumoniae RCMB 010010 assessed as inhibition zone at 5 mg/ml after 24 hrs; settings: RCMB 010010, 24 h, read-out: IZ; method in brief: as §4
[10] = system: Streptococcus pneumoniae; assay: Antimicrobial activity against Streptococcus pneumoniae RCMB 010010 assessed as absence of turbidity after 24 hrs; settings: RCMB 010010, 24 h; method in brief: as §1
[11] = system: Bacillus subtilis; assay: Antimicrobial activity against Bacillis subtilis RCMB 010067 assessed as absence of turbidity after 24 hrs; settings: RCMB 010067, 24 h; method in brief: as §1
[12] = system: Klebsiella pneumoniae; assay: Antimicrobial activity against Klebsiella pneumoniae RCMB 010093 assessed as inhibition zone at 5 mg/ml after 24 hrs; settings: for zone of inhibition at 5000 µg/mL: RCMB 010093, 24 h, read-out: IZ; method in brief: as §4
[13] = system: Staphylococcus epidermidis; assay: Antimicrobial activity against Staphylococcus epidermidis RCMB 010024 assessed as inhibition zone at 5 mg/ml after 24 hrs; settings: RCMB 010024, 24 h, read-out: IZ; method in brief: as §4
[14] = system: Klebsiella pneumoniae; assay: Antimicrobial activity against Klebsiella pneumoniae RCMB 010093 assessed as absence of turbidity after 24 hrs; method in brief: as §1
[15] = system: Bacillus subtilis; assay: Antimicrobial activity against Bacillis subtilis RCMB 010067 assessed as inhibition zone at 5 mg/ml after 24 hrs; settings: RCMB 010067, 24 h, read-out: IZ; method in brief: as §4
[16] = system: Syncephalastrum racemosum; assay: Antifungal activity against Syncephalastrum racemosum RCMB 05922 assessed as absence of turbidity after 48 hrs; settings: RCMB 05922, 48 h
[17] = system: Proteus vulgaris; assay: Antimicrobial activity against Proteus vulgaris RCMB 010085 assessed as inhibition zone at 5 mg/ml after 24 hrs; method in brief: as §4
[18] = system: Proteus vulgaris; assay: Antimicrobial activity against Proteus vulgaris RCMB 010085 assessed as absence of turbidity after 24 hrs; method in brief: as §1

Row | Compound | MIC [1] | MIC [2] | MIC [3] | zone of inhibition at 5000 µg/mL [4] | zone of inhibition at 5000 µg/mL [5] | MIC ([6]; RCMB 010052, 24 h) | zone of inhibition at 5000 µg/mL [7] | zone of inhibition at 5000 µg/mL [8] | zone of inhibition at 5000 µg/mL [9] | MIC [10] | MIC [11] | zone of inhibition at 5000 µg/mL [12] | zone of inhibition at 5000 µg/mL [13] | MIC ([14]; RCMB 010093, 24 h) | zone of inhibition at 5000 µg/mL [15] | MIC [16] | also measured
1 | Cc1noc(NS(=O)(=O)c2ccc(NC(=O)c3c(Nc4ccccc4)sc(C#N)c3N)cc2)c1C | 125 µg/mL (≈ 246 µM) | 15.6 µg/mL (≈ 30.7 µM) | 31.2 µg/mL (≈ 61.4 µM) | 15.2 mm | 17.3 mm | 500 µg/mL (≈ 983 µM) | 16.3 mm | 11.2 mm | 15.2 mm | 62.5 µg/mL (≈ 123 µM) | 15.6 µg/mL (≈ 30.7 µM) | 13.6 mm | 14.2 mm | 125 µg/mL (≈ 246 µM) | 17.4 mm | 62.5 µg/mL (≈ 123 µM) | –
2 | Cc1noc(NS(=O)(=O)c2ccc(N)cc2)c1C [SULFISOXAZOLE] | 7.81 µg/mL (≈ 29.2 µM) | 15.6 µg/mL (≈ 58.5 µM) | 62.5 µg/mL (≈ 234 µM) | 13.2 mm | 16.8 mm | 62.5 µg/mL (≈ 234 µM) | 15.1 mm | 15.2 mm | 19.6 mm | 1.95 µg/mL (≈ 7.29 µM) | 0.98 µg/mL (≈ 3.67 µM) | 18.2 mm | 17.5 mm | 7.81 µg/mL (≈ 29.2 µM) | 20.8 mm | 125 µg/mL (≈ 468 µM) | –
3 | C[C@@H]1[C@H](O)[C@@H](C)/C=C/C=C/C=C/C=C/C=C/C=C/C=C/[C@H](O[C@@H]2O[C@H](C)[C@@H](O)[C@H](N)[C@@H]2O)C[C@@H]2O[C@](O)(C[C@@H](O)C[C@@H](O)[C@H](O)CC[C@@H](O)C[C@@H](O)CC(=O)O[C@H]1C)C[C@H](O)[C@H]2C(=O)O [AMPHOTERICIN B] | – | 0.007 µg/mL (≈ 0.00758 µM) | 0.12 µg/mL (≈ 0.13 µM) | 19.7 mm | 28.7 mm | – | 23.7 mm | – | – | – | – | – | – | – | – | 7.81 µg/mL (≈ 8.45 µM) | –
4 | CC1(C)S[C@@H]2[C@H](NC(=O)[C@H](N)c3ccccc3)C(=O)N2[C@H]1C(=O)O [AMPICILLIN] | 0.06 µg/mL (≈ 0.172 µM) | – | – | – | – | – | – | – | 23.8 mm | 0.12 µg/mL (≈ 0.343 µM) | 0.24 µg/mL (≈ 0.687 µM) | – | 25.4 mm | – | 32.4 mm | – | –
5 | Cc1noc(NS(=O)(=O)c2ccc(NC(=O)/C(C#N)=C/c3ccco3)cc2)c1C | 31.2 µg/mL (≈ 75.8 µM) | 62.5 µg/mL (≈ 152 µM) | 125 µg/mL (≈ 303 µM) | 12.1 mm | 14.6 mm | 0.12 µg/mL (≈ 0.291 µM) | 13.9 mm | 14.9 mm | 16.9 mm | 15.6 µg/mL (≈ 37.9 µM) | 15.6 µg/mL (≈ 37.9 µM) | 15 mm | 16.2 mm | 0.12 µg/mL (≈ 0.291 µM) | 17.4 mm | 500 µg/mL (≈ 1210 µM) | –
6 | Cc1noc(NS(=O)(=O)c2ccc(NC(=O)/C(C#N)=C/N(C)C)cc2)c1C | 7.81 µg/mL (≈ 20.1 µM) | 0.98 µg/mL (≈ 2.52 µM) | 7.81 µg/mL (≈ 20.1 µM) | 21.1 mm | 21.3 mm | 31.2 µg/mL (≈ 80.2 µM) | 18.3 mm | 16.3 mm | 20 mm | 1.95 µg/mL (≈ 5.01 µM) | 0.98 µg/mL (≈ 2.52 µM) | 17.1 mm | 18.2 mm | 15.6 µg/mL (≈ 40.1 µM) | 21.4 mm | 0.98 µg/mL (≈ 2.52 µM) | –
7 | CCOc1ccc(N/N=C(\C#N)C(=O)Nc2ccc(S(=O)(=O)Nc3onc(C)c3C)cc2)cc1 | 7.81 µg/mL (≈ 16.2 µM) | 0.98 µg/mL (≈ 2.03 µM) | 3.9 µg/mL (≈ 8.08 µM) | 18.6 mm | 21.4 mm | 31.2 µg/mL (≈ 64.8 µM) | 19.3 mm | 15.9 mm | 19.6 mm | 1.95 µg/mL (≈ 4.04 µM) | 1.95 µg/mL (≈ 4.04 µM) | 16.3 mm | 17.6 mm | 31.2 µg/mL (≈ 64.8 µM) | 20 mm | 3.9 µg/mL (≈ 8.08 µM) | –
8 | COc1ccc(N/N=C(\C#N)C(=O)Nc2ccc(S(=O)(=O)Nc3onc(C)c3C)cc2)cc1 | 1.95 µg/mL (≈ 4.16 µM) | 1.95 µg/mL (≈ 4.16 µM) | 31.2 µg/mL (≈ 66.7 µM) | 18.6 mm | 19.8 mm | 31.2 µg/mL (≈ 66.7 µM) | 16.3 mm | 15.9 mm | 17.3 mm | 15.6 µg/mL (≈ 33.4 µM) | 0.98 µg/mL (≈ 2.09 µM) | 20.2 mm | 20.2 mm | 1.95 µg/mL (≈ 4.16 µM) | 21.2 mm | 3.9 µg/mL (≈ 8.32 µM) | –
9 | GENTAMICIN | – | – | – | – | – | – | – | – | – | – | – | – | – | – | – | – | MIC [6]: 1.95 µg/mL; inhibition zone (IZ) [17]: 23.4 mm; inhibition zone (IZ) [12]: 26.3 mm; MIC [18]: 0.24 µg/mL; MIC [14]: 0.03 µg/mL
10 | Cc1noc(NS(=O)(=O)c2ccc(NC(=O)/C(C#N)=N/Nc3ccccc3)cc2)c1C | 1.95 µg/mL (≈ 4.45 µM) | 7.81 µg/mL (≈ 17.8 µM) | 15.6 µg/mL (≈ 35.6 µM) | 17.3 mm | 17.8 mm | 125 µg/mL (≈ 285 µM) | 16.5 mm | 13.5 mm | 15.5 mm | 62.5 µg/mL (≈ 143 µM) | 7.81 µg/mL (≈ 17.8 µM) | 19.1 mm | 19.8 mm | 3.9 µg/mL (≈ 8.89 µM) | 18.4 mm | 15.6 µg/mL (≈ 35.6 µM) | –
